Test results from ChEMBL document CHEMBL1212734, “In vitro pharmacodynamics of levofloxacin and other aerosolized antibiotics under multiple conditions relevant to chronic pulmonary infection in cystic fibrosis” (2010).
In brackets after ≈: the same amount, converted by molar mass.

Tests used:
Assay type in all cases: functional
[1] = system: Achromobacter xylosoxidans; assay: Antibacterial activity against Alcaligenes xylosoxidans by broth dilution method
[2] = system: Stenotrophomonas maltophilia; assay: Antibacterial activity against Stenotrophomonas maltophilia by broth dilution method
Pseudomonas aeruginosa [3] = assay: Antibacterial activity against Pseudomonas aeruginosa by broth dilution method
How it was run: (§1)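 Broth microdilution MIC per CLSI reference method; twofold serial dilutions in cation-adjusted Mueller-Hinton broth. […] Endpoint read by OD600 and confirmed visually.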

Staphylococcus aureus [4] = assay: Antibacterial activity against methicillin-resistant Staphylococcus aureus by broth dilution method; how it was run: as §1
Staphylococcus aureus [5] = assay: Antibacterial activity against methicillin-sensitive Staphylococcus aureus by broth dilution method
Pseudomonas aeruginosa [6] = assay: Antibacterial activity against Pseudomonas aeruginosa PA1054 assessed as inhibition of biofilm formation by microtiter plate reader assay
How it was run: (§2)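 Biofilms of cystic fibrosis P. aeruginosa isolates were grown and tested by a previously described method. The endpoint was the biofilm inhibitory concentration, the drug level that prevents biofilm cell growth, compared against planktonic broth-microdilution MICs.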

Pseudomonas aeruginosa [7] = assay: Antibacterial activity against Pseudomonas aeruginosa PA5063 by broth dilution method; how it was run: as §1
Pseudomonas aeruginosa [8] = assay: Antibacterial activity against Pseudomonas aeruginosa PA5043 by broth dilution method; how it was run: as §1
Pseudomonas aeruginosa [9] = assay: Antibacterial activity against Pseudomonas aeruginosa PA5043 assessed as inhibition of biofilm formation by microtiter plate reader assay; how it was run: as §2
Pseudomonas aeruginosa [10] = assay: Antibacterial activity against Pseudomonas aeruginosa PA1042 by broth dilution method; how it was run: as §1
Pseudomonas aeruginosa [11] = assay: Antibacterial activity against Pseudomonas aeruginosa PA1054 by broth dilution method; how it was run: as §1
Pseudomonas aeruginosa [12] = assay: Antibacterial activity against Pseudomonas aeruginosa PA1042 assessed as inhibition of biofilm formation by microtiter plate reader assay; how it was run: as §2
Pseudomonas aeruginosa [13] = assay: Antibacterial activity against Pseudomonas aeruginosa ATCC 27853 by broth dilution method; how it was run: as §1
Burkholderia cepacia = assay: Antibacterial activity against Burkholderia cepacia clinical isolates by broth dilution method
Pseudomonas aeruginosa [14] = assay: Antibacterial activity against Pseudomonas aeruginosa PA5063 assessed as inhibition of biofilm formation by microtiter plate reader assay; how it was run: as §2
Pseudomonas aeruginosa [15] = assay: Antibacterial activity against Pseudomonas aeruginosa ATCC 27853 assessed as inhibition of biofilm formation by microtiter plate reader assay

Structure (SMILES) | MIC50 [1] [µg/mL] | MIC90 [1] [µg/mL] | MIC50 [2] [µg/mL] | MIC90 [2] [µg/mL] | MIC50 (Pseudomonas aeruginosa [3]) [µg/mL] | MIC90 (Pseudomonas aeruginosa [3]) [µg/mL] | MIC50 (Staphylococcus aureus [4]) [µg/mL] | MIC90 (Staphylococcus aureus [4]) [µg/mL] | MIC50 (Staphylococcus aureus [5]) [µg/mL] | MIC90 (Staphylococcus aureus [5]) [µg/mL] | further results
O=C(O)c1cn(C2CC2)c2cc(N3CCNCC3)c(F)cc2c1=O [CIPROFLOXACIN] | 4 (≈ 12.1 µM) | 16 (≈ 48.3 µM) | 4 (≈ 12.1 µM) | 16 (≈ 48.3 µM) | 1 (≈ 3.02 µM) | 8 (≈ 24.1 µM) | 16 (≈ 48.3 µM) | > 32 | 0.125 (≈ 0.377 µM) | 0.5 (≈ 1.51 µM) | 
NCC[C@H](O)C(=O)N[C@@H]1C[C@H](N)[C@@H](O[C@H]2O[C@H](CN)[C@@H](O)[C@H](O)[C@H]2O)[C@H](O)[C@H]1O[C@H]1O[C@H](CO)[C@@H](O)[C@H](N)[C@H]1O [AMIKACIN] | > 128 | > 128 | 128 (≈ 219 µM) | > 128 | 16 (≈ 27.3 µM) | > 128 | 8 (≈ 13.7 µM) | 16 (≈ 27.3 µM) | 1 (≈ 1.71 µM) | 4 (≈ 6.83 µM) | BBC (Pseudomonas aeruginosa [6]): 4 µg/mL; MIC (Pseudomonas aeruginosa [6]; Pseudomonas aeruginosa, PA1054): 1 µg/mL (≈ 1.71 µM); MIC (Pseudomonas aeruginosa [7]): 2 µg/mL (≈ 3.42 µM); MIC (Pseudomonas aeruginosa [8]): 64 µg/mL (≈ 109 µM); BBC (Pseudomonas aeruginosa [9]): 64 µg/mL; MIC (Pseudomonas aeruginosa [10]): 4 µg/mL (≈ 6.83 µM); MIC (Pseudomonas aeruginosa [11]): 1 µg/mL (≈ 1.71 µM); BBC (Pseudomonas aeruginosa [12]): 8 µg/mL; MIC (Pseudomonas aeruginosa [13]): 2 µg/mL (≈ 3.42 µM); MIC50 (Burkholderia cepacia): 128 µg/mL (≈ 219 µM); MIC90 (Burkholderia cepacia): > 128 µg/mL; BBC (Pseudomonas aeruginosa [14]): 16 µg/mL; BBC (Pseudomonas aeruginosa [15]): 8 µg/mL
